Assay results reported in ChEMBL document CHEMBL1139371, “Total synthesis and biological evaluation of tubulysin U, tubulysin V, and their analogues” (J Med Chem, 2009).

Columns and labels:
1A9 = assay: Antiproliferative activity against human 1A9 cells after 4 days by SRB assay; format: functional, cell-based; details: 1A9, 96 h
In short: (§1)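 Compounds were tested as HCl salts and dosed from DMSO. Cells were 1A9 ovarian and MCF-7 breast cancer lines. IC50 is the mean of two independent determinations.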

MCF7 = assay: Antiproliferative activity against human MCF7 cells after 4 days by SRB assay; format: functional, cell-based; details: MCF7, 96 h; in short: as §1
[1] = Inhibition of tubulin polymerization
[2] = Anticancer activity against human KBV1 cells expressing P-gp; format: functional, cell-based; details: KB-V1

SMILES	IC50 (1A9)	IC50 (MCF7)	IC50 [1]	IC50 [2]
CC[C@H](C)[C@H](NC(=O)[C@@H](C)N(C)C)C(=O)NC(CC(=O)c1nc(C(=O)N[C@H](CCC(=O)O)Cc2ccccc2)cs1)C(C)C (single isomer, unassigned)	300 nM	170 nM	12500 nM	
CC[C@H](C)[C@H](NC(=O)[C@H]1CCCCN1C)C(=O)N[C@H](C[C@H](O)c1nc(C(=O)N[C@@H](Cc2ccccc2)C[C@H](C)C(=O)O)cs1)C(C)C	5100 nM	8100 nM	1300 nM	
CC[C@H](C)[C@H](NC(=O)[C@@H](C)N(C)C)C(=O)N[C@H](CC(=O)c1nc(C(=O)N[C@@H](Cc2ccccc2)CC(C)(C)C(=O)O)cs1)C(C)C	14200 nM	12200 nM	8500 nM	
CC[C@H](C)[C@H](NC(=O)[C@@H](C)N(C)C)C(=O)N[C@H](CC(=O)c1nc(C(=O)N[C@@H](Cc2ccccc2)C[C@H](C)C(=O)O)cs1)C(C)C	> 50000 nM		3600 nM	
CC[C@H](C)[C@H](NC(=O)[C@H]1CCCCN1C)C(=O)N[C@H](C[C@@H](O)c1nc(C(=O)N[C@@H](Cc2ccccc2)C[C@H](C)C(=O)O)cs1)C(C)C [TUBULYSIN V]	120 nM	240 nM	1100 nM	
CN[C@H](C(=O)N[C@H](C(=O)N(C)[C@H](/C=C(\C)C(=O)O)C(C)C)C(C)(C)C)C(C)(C)c1ccccc1 [TALTOBULIN]	0.2 nM	0.15 nM	700 nM	
CC[C@H](C)[C@H](NC(=O)[C@H]1CCCCN1C)C(=O)N(COC(=O)CC(C)C)[C@H](C[C@@H](OC(C)=O)c1nc(C(=O)N[C@@H](Cc2ccccc2)C[C@H](C)C(=O)O)cs1)C(C)C [TUBULYSIN D]				0.31 nM
CC[C@H](C)[C@H](NC(=O)[C@H]1CCCCN1C)C(=O)N[C@H](C[C@@H](OC(C)=O)c1nc(C(=O)N[C@@H](Cc2ccccc2)C[C@H](C)C(=O)O)cs1)C(C)C [TUBULYSIN U]	0.65 nM	0.4 nM	1900 nM	
